The source of these data is ChEMBL document CHEMBL4138318, “Discovery of 5-Cyano-6-phenylpyrimidin Derivatives Containing an Acylurea Moiety as Orally Bioavailable Reversal Agents against P-Glycoprotein-Mediated Mutidrug Resistance” (J Med Chem, 2018).

In data set [1] the target is T1, ATP-dependent translocase ABCB1 (Homo sapiens, UniProt P08183). In words: Inhibition of ABCB1 in human SW620/AD300 cells assessed as potentiation of paclitaxel-induced cytotoxicity after 72 hrs by MTT assay. It counts as cell-based. Summed up:
(§1)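 SW620/AD300 cells (~5×10^3/well) treated with graded paclitaxel with or without modulator (2 µM, or 0.5-2 µM in dose series; 0.1% DMSO solvent control) for 72 h; MTT (5 mg/mL stock) added 4 h, absorbance 490 nm. IC50 as mean ± SD of three independent runs; reversal fold = paclitaxel IC50 without/with modulator.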
On the technique in general: Formazan colour is commonly taken as a measure of viable cells.

Data set [2] is described as follows: Cytotoxicity against human SW620/AD300 cells assessed as survival at 2 uM after 72 hrs by MTT assay relative to control. The class given is cell-based. To be noted: read-out: Survival.
Data set [3] deals with T1, ATP-dependent translocase ABCB1. In words: Inhibition of ABCB1 in human SW620/AD300 cells assessed as decrease in rhodamine 123 efflux up to 4 uM preincubated for 4 hrs followed by 30 mins incubation in Rho-123 containing medium and subsequent incubation in Rho-123 free medium up to 120 mins by flow cytometry. The class given is cell-based. Summed up: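 Cells loaded with rhodamine 123 as in the accumulation assay (4 h compound pre-exposure, 1 µg/mL dye 30 min, 37℃), then kept in dye-free medium with or without reversal agent for 30, 60, 90 or 120 min at 37℃; intracellular fluorescence read by flow cytometry at 488/530 nm. Three independent experiments.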
A general note: A flow cytometer gives signals particle by particle.

For a further data set, the system named is SW620/AD300. In words: Effect on subcellular localization of ABCB1 in human SW620/AD300 cells at 2 uM after 48 hrs by Hoechst 33258 staining-based immunofluorescence assay. It counts as functional, cell-based. In outline: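 About 1×10^4 cells on coverslips incubated with compound 48 h, fixed in 4% paraformaldehyde ≥20 min, blocked 2 h in PBS with 5% BSA, anti-ABCB1 primary overnight at 4℃, Alexa Fluor 488 anti-goat secondary 2 h, nuclei stained with Hoechst 33258 20 min; imaged by laser scanning confocal microscopy.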

The target in data set [4] is T1, ATP-dependent translocase ABCB1. The experiment in a line: Inhibition of ABCB1 in human SW620/AD300 cells assessed as potentiation of paclitaxel-induced cytotoxicity by measuring fold reduction in paclitaxel IC50 at 2 uM after 72 hrs by MTT assay relative to paclitaxel alone. The class given is cell-based. In outline:
as §1

Data set [5] is described as follows: Cytotoxicity against human SW620 cells assessed as survival at 2 uM after 72 hrs by MTT assay relative to control. The class given is cell-based, SW-620. Particulars: read-out: Survival.
The target in data set [6] is T1, ATP-dependent translocase ABCB1. The experiment in a line: Inhibition of ABCB1 in human SW620/AD300 cells assessed as potentiation of paclitaxel-induced cytotoxicity by measuring fold reduction in paclitaxel IC50 at 1 uM after 72 hrs by MTT assay. The class given is cell-based. In outline: as §1
The target is the same in data set [7]. In words: Inhibition of ABCB1 in human SW620/AD300 cells assessed as potentiation of paclitaxel-induced cytotoxicity by measuring fold reduction in paclitaxel IC50 at 0.5 uM after 72 hrs by MTT assay. It counts as cell-based. Summed up: as §1
The target of a further data set is Cytochrome P450 3A4 (Homo sapiens, UniProt P08684). The experiment in a line: Inhibition of recombinant human CYP3A4 up to 32 uM in presence of NADPH generating system by fluorescence assay. It counts as ADME. To be noted: recombinant enzyme.
Sequence of Cytochrome P450 3A4 (P08684 whole entry): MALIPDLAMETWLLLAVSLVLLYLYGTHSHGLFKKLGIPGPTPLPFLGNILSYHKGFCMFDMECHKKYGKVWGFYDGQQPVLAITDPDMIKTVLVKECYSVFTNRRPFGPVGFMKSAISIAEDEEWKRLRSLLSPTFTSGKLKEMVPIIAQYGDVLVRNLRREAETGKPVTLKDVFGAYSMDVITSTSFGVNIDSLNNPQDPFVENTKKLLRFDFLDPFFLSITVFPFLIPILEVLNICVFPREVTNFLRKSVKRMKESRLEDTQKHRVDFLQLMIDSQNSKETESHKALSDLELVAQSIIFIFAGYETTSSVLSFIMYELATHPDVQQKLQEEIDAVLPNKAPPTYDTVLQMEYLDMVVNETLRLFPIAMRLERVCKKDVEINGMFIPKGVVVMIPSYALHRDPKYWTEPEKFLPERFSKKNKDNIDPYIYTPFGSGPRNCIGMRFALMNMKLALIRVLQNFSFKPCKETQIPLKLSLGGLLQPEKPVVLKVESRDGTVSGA

Each structure is given as a SMILES string. Active and inactive are the calls of the source. The rule behind the calls is not given here.

T1 sequence (P08183 whole entry): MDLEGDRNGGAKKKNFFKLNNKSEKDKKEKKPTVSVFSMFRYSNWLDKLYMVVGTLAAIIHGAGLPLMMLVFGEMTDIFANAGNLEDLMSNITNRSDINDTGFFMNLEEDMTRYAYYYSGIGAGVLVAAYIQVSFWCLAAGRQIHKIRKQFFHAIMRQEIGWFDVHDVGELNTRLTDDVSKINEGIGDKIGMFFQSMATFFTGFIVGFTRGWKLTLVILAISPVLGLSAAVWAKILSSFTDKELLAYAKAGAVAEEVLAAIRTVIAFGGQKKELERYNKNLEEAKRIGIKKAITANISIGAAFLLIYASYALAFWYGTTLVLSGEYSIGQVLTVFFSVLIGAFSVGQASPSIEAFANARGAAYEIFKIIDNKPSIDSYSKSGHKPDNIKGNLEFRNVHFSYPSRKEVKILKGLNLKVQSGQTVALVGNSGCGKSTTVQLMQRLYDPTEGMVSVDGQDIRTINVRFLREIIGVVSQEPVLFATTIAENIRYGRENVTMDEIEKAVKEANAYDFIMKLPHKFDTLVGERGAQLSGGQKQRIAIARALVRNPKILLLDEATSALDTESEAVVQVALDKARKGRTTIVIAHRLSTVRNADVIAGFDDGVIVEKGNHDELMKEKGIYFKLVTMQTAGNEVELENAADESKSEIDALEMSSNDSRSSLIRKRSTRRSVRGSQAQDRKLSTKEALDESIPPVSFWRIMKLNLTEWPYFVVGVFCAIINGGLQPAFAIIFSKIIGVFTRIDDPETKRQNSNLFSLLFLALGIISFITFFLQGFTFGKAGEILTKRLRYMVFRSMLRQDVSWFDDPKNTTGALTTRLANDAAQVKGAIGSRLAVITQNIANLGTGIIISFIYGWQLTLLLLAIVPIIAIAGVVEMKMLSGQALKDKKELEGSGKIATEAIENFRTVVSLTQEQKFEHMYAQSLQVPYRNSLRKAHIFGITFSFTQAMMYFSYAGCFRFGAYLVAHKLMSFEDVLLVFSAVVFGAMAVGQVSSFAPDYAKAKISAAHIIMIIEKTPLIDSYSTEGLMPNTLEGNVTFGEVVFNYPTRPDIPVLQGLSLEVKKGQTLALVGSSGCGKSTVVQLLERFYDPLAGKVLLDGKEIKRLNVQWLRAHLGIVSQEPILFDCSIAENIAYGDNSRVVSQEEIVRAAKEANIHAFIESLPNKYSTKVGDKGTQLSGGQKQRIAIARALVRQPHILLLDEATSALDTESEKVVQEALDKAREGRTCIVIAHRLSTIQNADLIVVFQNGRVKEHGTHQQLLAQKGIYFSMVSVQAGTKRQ

Regarding `COc1ccc(CCN(C)CCCC(C#N)(c2ccc(OC)c(OC)c2)C(C)C)cc1OC` (configuration not stated), the “inhibition (INH)” value in [1] is “Dose-dependent effect”.

`COc1cc(-c2nc(SCC(=O)NC(=O)Nc3ccccc3)nc(Nc3cccc(Cl)c3)c2C#N)cc(OC)c1OC`: the viability at 72 h, 2 µM in data set [2] and in data set [5] was over 90% throughout. For the same compound, the “inhibition (INH)” value in data set [3] is on record as “Active”; in data set [1], “Dose-dependent effect”; at Cytochrome P450 3A4, “Not Active”. Also, in the data set with SW620/AD300, the result was inactive. Moreover, the figures for the “fold change (FC)” value in data set [4], in data set [6] and in data set [7] were 261.63, 26.33 and 37.04, respectively.

Consider `CC(C)c1ccc(Nc2nc(SCc3cn(CC(=O)NC(=O)Nc4ccccn4)nn3)nc(-c3ccc(C(C)C)cc3)c2C#N)cc1`, for which the viability at 72 h, 2 µM in [2] and in [5] was over 90% in each case. In addition, the “fold change (FC)” value in data set [4] is 9.49.

Consider `CC(C)c1ccc(-c2nc(SCc3cn(CC(=O)NC(=O)Nc4ccccn4)nn3)nc(Nc3ccccc3)c2C#N)cc1`, for which the viability at 72 h, 2 µM in [2] and in [5] was over 90% each time. Further, in data set [4], the “fold change (FC)” value came out at 1.65.

As to `N#Cc1c(Nc2cccc(C(F)(F)F)c2)nc(SCC(=O)NC(=O)Nc2ccccn2)nc1-c1ccc(F)c(F)c1`, the viability at 72 h, 2 µM in [2] and in data set [5] was over 90% throughout. Further, in data set [4], the “fold change (FC)” value is 3.11.

Regarding `COc1cc(-c2nc(SCC(=O)NC(=O)Nc3ccccc3)nc(Nc3ccc(C(C)C)cc3)c2C#N)cc(OC)c1OC`, the viability at 72 h, 2 µM in data set [2] and in data set [5] was over 90% in each case. Also, the “fold change (FC)” value in data set [4] is 25.07.

With `COc1cc(-c2nc(SCC(=O)NC(=O)Nc3ccccn3)nc(Nc3ccc(Br)cc3)c2C#N)cc(OC)c1OC`, the viability at 72 h, 2 µM in [2] and in data set [5] was over 90% in each case. Further, the “inhibition (INH)” value in data set [3] was “Active”; in [1], “Dose-dependent effect”; at Cytochrome P450 3A4, “Not Active”. In addition, in the data set with SW620/AD300, the outcome was inactive. The “fold change (FC)” value in [4] stood at 190.27; in data set [6], 32.2; in data set [7] it was 8.019.

With `Cc1ccc(Nc2nc(SCC(=O)NC(=O)Nc3ccccn3)nc(-c3ccc(C(C)C)cc3)c2C#N)cc1`, the viability at 72 h, 2 µM in [2] and in data set [5] was over 90% in each case. The “fold change (FC)” value in [4] amounted to 1.64.

Regarding `Cc1ccc(Nc2nc(SCc3cn(CC(=O)NC(=O)Nc4ccccn4)nn3)nc(-c3ccc(C)cc3)c2C#N)cc1`, the viability at 72 h, 2 µM in data set [2] and in [5] was over 90% each time. The “fold change (FC)” value in data set [4] came to 17.37.

For `Cc1ccc(-c2nc(SCc3cn(CC(=O)NC(=O)Nc4ccccn4)nn3)nc(Nc3cccc(Cl)c3)c2C#N)cc1`, the viability at 72 h, 2 µM in data set [2] and in data set [5] was over 90% throughout. Besides, the “fold change (FC)” value in data set [4] was found to be 13.42.

In the case of `CC(C)c1ccc(-c2nc(SCc3cn(CC(=O)NC(=O)Nc4ccccn4)nn3)nc(Nc3cccc(Cl)c3)c2C#N)cc1`, the viability at 72 h, 2 µM in data set [2] and in data set [5] was over 90% throughout. The “fold change (FC)” value in data set [4] stood at 2.71.

Consider `COc1cc(-c2nc(SCc3cn(CC(=O)NC(=O)Nc4ccccn4)nn3)nc(Nc3cccc(C(F)(F)F)c3)c2C#N)cc(OC)c1OC`, for which the viability at 72 h, 2 µM in data set [2] and in [5] was over 90% each time. Also, in data set [4], the “fold change (FC)” value amounted to 1.35.

Consider `COc1ccccc1Nc1nc(SCC(=O)NC(=O)Nc2ccccn2)nc(-c2cc(OC)c(OC)c(OC)c2)c1C#N`, for which the viability at 72 h, 2 µM in data set [2] and in data set [5] was over 90% each time. Further, the “fold change (FC)” value in [4] worked out at 8.67.

As to `COc1cc(-c2nc(SCc3cn(CC(=O)NC(=O)Nc4ccccn4)nn3)nc(Nc3ccc(C(C)C)cc3)c2C#N)cc(OC)c1OC`, the viability at 72 h, 2 µM in data set [2] and in data set [5] was over 90% in each case. Also, in data set [4], the “fold change (FC)” value turned out to be 13.16.

In the case of `N#Cc1c(Nc2cccc(Cl)c2)nc(SCC(=O)NC(=O)Nc2ccccn2)nc1-c1ccc(F)c(F)c1`, the viability at 72 h, 2 µM in [2] and in data set [5] was over 90% in each case. Further, the “fold change (FC)” value in [4] stood at 4.37.

Take `COc1cc(-c2nc(SCc3cn(CC(=O)NC(=O)Nc4ccccn4)nn3)nc(Nc3ccc(Cl)cc3)c2C#N)cc(OC)c1OC`: the viability at 72 h, 2 µM in data set [2] and in data set [5] was over 90% each time. For the same compound, in data set [4], the “fold change (FC)” value came to 1.71.

For the compound `COc1ccc(Nc2nc(SCc3cn(CC(=O)NC(=O)Nc4ccccn4)nn3)nc(-c3ccc(C(C)C)cc3)c2C#N)cc1`, the viability at 72 h, 2 µM in data set [2] and in data set [5] was over 90% in each case. In addition, in [4], the “fold change (FC)” value was 6.3.

`CC(C)c1ccc(-c2nc(SCc3cn(CC(=O)NC(=O)Nc4ccccn4)nn3)nc(Nc3ccc(Cl)cc3)c2C#N)cc1`: the viability at 72 h, 2 µM in data set [2] and in data set [5] was over 90% throughout. Further, in [4], the “fold change (FC)” value was 1.66.

With `COc1ccc(Nc2nc(SCC(=O)NC(=O)Nc3ccccn3)nc(-c3ccc(C(C)C)cc3)c2C#N)cc1`, the viability at 72 h, 2 µM in data set [2] and in data set [5] was over 90% each time. Moreover, in data set [4], the “fold change (FC)” value turned out to be 2.17.
